Here are results for three molecules from ChEMBL document CHEMBL5705891, “Small-molecule kinase inhibitors provide insight into Mps1 cell cycle function” (Nat Chem Biol, 2010).

Structures are written as SMILES. Calls of active or inactive are those of the source. The calls are words filed in the database; no cut-off is given here.

The test system of assay [1] is UTRM10. The assay can be described thus: Effect on thymidine-treated UTRM10 cells (unknown origin) with Mps1-/- incubated for 24 to 72 hrs by immunoblot analysis. Type of assay: functional, cell-based. To be noted: time lower 24.0 hrs, time upper […]. A general note: In western blotting, separated proteins are transferred to a membrane and probed.
Assay [2] has as its target T1, Serine/threonine-protein kinase PLK4 (Homo sapiens) (UniProt O00444).
T1 sequence (whole entry): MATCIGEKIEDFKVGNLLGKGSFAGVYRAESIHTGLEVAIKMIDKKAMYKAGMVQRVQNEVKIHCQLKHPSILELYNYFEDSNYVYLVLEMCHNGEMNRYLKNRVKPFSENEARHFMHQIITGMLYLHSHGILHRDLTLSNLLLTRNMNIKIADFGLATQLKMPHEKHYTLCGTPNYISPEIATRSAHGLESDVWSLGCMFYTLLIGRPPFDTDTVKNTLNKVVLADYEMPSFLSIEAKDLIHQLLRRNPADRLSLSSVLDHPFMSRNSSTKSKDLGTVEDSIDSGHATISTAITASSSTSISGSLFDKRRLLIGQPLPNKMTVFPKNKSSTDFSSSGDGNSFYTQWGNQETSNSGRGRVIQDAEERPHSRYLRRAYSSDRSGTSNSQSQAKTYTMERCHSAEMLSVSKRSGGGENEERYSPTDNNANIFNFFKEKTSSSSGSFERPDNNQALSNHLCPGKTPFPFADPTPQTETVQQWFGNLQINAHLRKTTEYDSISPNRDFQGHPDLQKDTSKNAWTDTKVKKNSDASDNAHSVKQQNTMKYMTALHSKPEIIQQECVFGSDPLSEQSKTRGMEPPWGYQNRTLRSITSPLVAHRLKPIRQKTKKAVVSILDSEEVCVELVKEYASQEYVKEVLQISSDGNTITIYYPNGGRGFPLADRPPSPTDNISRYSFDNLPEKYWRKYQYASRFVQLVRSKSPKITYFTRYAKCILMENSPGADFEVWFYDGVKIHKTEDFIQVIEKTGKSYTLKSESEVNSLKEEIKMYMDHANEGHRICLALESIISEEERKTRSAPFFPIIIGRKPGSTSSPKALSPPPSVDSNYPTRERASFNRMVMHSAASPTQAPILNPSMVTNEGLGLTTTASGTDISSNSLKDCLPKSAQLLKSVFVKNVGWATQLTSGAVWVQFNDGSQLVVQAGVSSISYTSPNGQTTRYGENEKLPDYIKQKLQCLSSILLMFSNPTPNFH
The assay can be described thus: Induction of Plk4 in human U2OS cells assessed as resolution of metaphase multipolar spindles into bipolar spindles in anaphase in cell populations with extra centrosomes by centrin staining based analysis. The note with it: filed as activator. In short, it runs like this:
(§1)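 U2OS cells with doxycycline-inducible Plk4 were induced with doxycycline (2 μg·ml⁻¹) or given DMSO. Metaphase spindles carrying more than 2 centrosomes were counted by centrin staining (~300 spindles), and spindle polarity was followed by centrin/α-tubulin/DNA immunofluorescence.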

In assay [3] the test system is U2OS. Nature of the assay: Induction of extra centrosomes in cell populations of thymidine-treated human U2OS cells expressing H2B-GFP and Plk4 overexpression assessed as fold delay in anaphase onset measured for 30 mins by time lapse imaging analysis relative to control. Type of assay: functional. To be noted: 0.5 h. In short, it runs like this:
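Doxycycline-inducible Plk4 U2OS cells expressing H2B-GFP were blocked with thymidine for 18 hrs and released into doxycycline (2 μg·ml⁻¹) for 10 hrs. A second 18-hr thymidine block followed, then release for 6 hrs before 5 μM inhibitor, with or without Plk4 induction. Cells were imaged by time-lapse at 37°C, 5% CO₂, timed from NEBD, and bipolar versus multipolar anaphases were scored. Values are mean ± SD of 3 independent experiments.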

Assay [4] has as its target T1, Serine/threonine-protein kinase PLK4 (Homo sapiens). Nature of the assay: Induction of Plk4 in human U2OS cells assessed as bipolar cell division of cell populations with extra centrosomes by centrin staining based analysis. The note with it: filed as activator. A digest of the protocol: as §1
Assay [5] has the same target. Nature of the assay: Induction of Plk4 in human U2OS cells assessed as increase in cell populations with extra centrosomes by centrin staining based analysis relative to control. To be noted: filed as activator. A digest of the protocol: as §1
The test system of assay [6] is UTRM10. Nature of the assay: Reversal of Paclitaxel-induced mitotic arrest in UTRM10 cells (unknown origin) by immunoblot analysis. The class given is functional, cell-based.
Assay [7] addresses Serine/threonine-protein kinase PLK1 (Homo sapiens, UniProt P53350). Nature of the assay: Binding affinity to PLK1 (unknown origin) assessed as dissociation constant by Ambit kinase binding assay.
Assay [8] addresses T2, Cyclin-G-associated kinase (Homo sapiens) (UniProt O14976).
T2 sequence (whole entry): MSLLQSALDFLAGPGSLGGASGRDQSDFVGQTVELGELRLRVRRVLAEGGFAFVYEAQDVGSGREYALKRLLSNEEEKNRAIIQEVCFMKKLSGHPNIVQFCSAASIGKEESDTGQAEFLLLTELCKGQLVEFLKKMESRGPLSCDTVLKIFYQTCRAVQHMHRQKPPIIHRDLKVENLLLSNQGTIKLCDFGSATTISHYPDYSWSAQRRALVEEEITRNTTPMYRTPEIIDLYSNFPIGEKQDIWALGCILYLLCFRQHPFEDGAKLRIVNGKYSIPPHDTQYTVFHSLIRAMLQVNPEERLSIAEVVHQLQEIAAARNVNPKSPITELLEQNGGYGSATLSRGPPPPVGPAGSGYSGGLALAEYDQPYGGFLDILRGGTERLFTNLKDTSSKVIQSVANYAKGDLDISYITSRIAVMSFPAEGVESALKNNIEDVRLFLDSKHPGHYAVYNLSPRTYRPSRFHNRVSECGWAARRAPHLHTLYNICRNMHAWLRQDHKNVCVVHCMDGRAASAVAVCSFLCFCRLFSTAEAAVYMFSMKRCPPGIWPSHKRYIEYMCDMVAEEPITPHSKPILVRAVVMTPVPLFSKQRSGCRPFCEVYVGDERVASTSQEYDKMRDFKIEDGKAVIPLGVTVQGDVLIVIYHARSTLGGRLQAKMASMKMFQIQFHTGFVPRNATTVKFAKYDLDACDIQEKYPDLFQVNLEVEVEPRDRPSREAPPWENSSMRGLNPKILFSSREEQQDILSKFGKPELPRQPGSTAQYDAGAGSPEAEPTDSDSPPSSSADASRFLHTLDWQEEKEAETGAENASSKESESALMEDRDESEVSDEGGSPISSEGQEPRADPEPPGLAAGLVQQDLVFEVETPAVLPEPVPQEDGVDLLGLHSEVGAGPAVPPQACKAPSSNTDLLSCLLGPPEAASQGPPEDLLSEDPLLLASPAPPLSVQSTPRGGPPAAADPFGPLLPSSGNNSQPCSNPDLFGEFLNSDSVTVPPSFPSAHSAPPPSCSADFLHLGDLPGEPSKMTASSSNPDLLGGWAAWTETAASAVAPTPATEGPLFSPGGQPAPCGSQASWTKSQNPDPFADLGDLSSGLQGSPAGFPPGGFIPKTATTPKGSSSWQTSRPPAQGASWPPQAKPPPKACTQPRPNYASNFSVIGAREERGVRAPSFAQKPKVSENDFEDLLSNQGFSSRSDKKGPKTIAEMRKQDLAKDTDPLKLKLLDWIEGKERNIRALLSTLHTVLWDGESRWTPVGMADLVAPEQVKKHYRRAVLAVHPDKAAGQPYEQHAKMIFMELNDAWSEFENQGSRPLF
Nature of the assay: Inhibition of GAK (unknown origin) assessed as residual enzyme activity at 10 uM by Ambit kinase binding assay relative to control.

Assay [9] concerns the target Serine/threonine-protein kinase 33 (Homo sapiens, UniProt Q9BYT3). Nature of the assay: Binding affinity to STK33 (unknown origin) assessed as dissociation constant by Ambit kinase binding assay.
The target in assay [10] is Protein-tyrosine kinase 2-beta (Homo sapiens, UniProt Q14289). The assay can be described thus: Inhibition of PTK2B (unknown origin) assessed as residual enzyme activity at 10 uM by Ambit kinase binding assay relative to control.
In assay [11] the target is Serine/threonine-protein kinase PLK3 (Homo sapiens, UniProt Q9H4B4). The assay can be described thus: Binding affinity to PLK3 (unknown origin) assessed as dissociation constant by Ambit kinase binding assay.
Assay [12] concerns the target Cyclin-G-associated kinase (Homo sapiens, UniProt O14976). Nature of the assay: Binding affinity to GAK (unknown origin) assessed as dissociation constant by Ambit kinase binding assay.
The test system of assay [13] is U2OS. The assay can be described thus: Reversal of s-trityl cysteine-induced mitotic arrest in human U2OS cells assessed as Ser10 phosphorylated Histone H3-positive 4c population at 5 uM incubated for 16 hrs by flow cytometry (reference value: 50 %). Type of assay: functional. A general note: Flow cytometry measures light scatter and fluorescence of single cells or particles in a stream.

Assay [14] relates to U2OS. Nature of the assay: Reversal of nocodazole-induced mitotic arrest in human U2OS cells assessed as decrease in cyclin B level at 10 uM incubated for 4 hrs in presence of MG132 by immunoblot analysis. Type of assay: functional, cell-based.
Assay [15] relates to U2OS. Nature of the assay: Reversal of s-trityl cysteine-induced mitotic arrest in human U2OS cells assessed as Ser10 phosphorylated Histone H3-positive 4c population at 10 uM incubated for 16 hrs by flow cytometry (reference value: 50 %). Type of assay: functional.
The target of assay [16] is Receptor-type tyrosine-protein kinase FLT3 (Homo sapiens) (UniProt P36888). The assay can be described thus: Inhibition of FLT3 (unknown origin) assessed as residual enzyme activity at 10 uM by Ambit kinase binding assay relative to control.
Assay [17] has as its system U2OS. Nature of the assay: Reversal of nocodazole-induced mitotic arrest in human U2OS cells assessed as decrease in cyclin B level at 0.3 to 10 uM incubated for 4 hrs by immunoblot analysis. Type of assay: functional, cell-based. The note with it: dose 0.3-10 µM.
Assay [18] deals with UTRM10. Nature of the assay: Upregulation of phosphorylated histone H3 level in UTRM10 cells (unknown origin) upto 10 uM by immunoblot analysis. Type of assay: functional, cell-based.
Assay [19] has as its target Serine/threonine-protein kinase PLK4 (Homo sapiens, UniProt O00444). Nature of the assay: Binding affinity to PLK4 (unknown origin) assessed as dissociation constant by Ambit kinase binding assay.

Receptor-type tyrosine-protein kinase FLT3 (Homo sapiens), sequence (P36888 whole entry): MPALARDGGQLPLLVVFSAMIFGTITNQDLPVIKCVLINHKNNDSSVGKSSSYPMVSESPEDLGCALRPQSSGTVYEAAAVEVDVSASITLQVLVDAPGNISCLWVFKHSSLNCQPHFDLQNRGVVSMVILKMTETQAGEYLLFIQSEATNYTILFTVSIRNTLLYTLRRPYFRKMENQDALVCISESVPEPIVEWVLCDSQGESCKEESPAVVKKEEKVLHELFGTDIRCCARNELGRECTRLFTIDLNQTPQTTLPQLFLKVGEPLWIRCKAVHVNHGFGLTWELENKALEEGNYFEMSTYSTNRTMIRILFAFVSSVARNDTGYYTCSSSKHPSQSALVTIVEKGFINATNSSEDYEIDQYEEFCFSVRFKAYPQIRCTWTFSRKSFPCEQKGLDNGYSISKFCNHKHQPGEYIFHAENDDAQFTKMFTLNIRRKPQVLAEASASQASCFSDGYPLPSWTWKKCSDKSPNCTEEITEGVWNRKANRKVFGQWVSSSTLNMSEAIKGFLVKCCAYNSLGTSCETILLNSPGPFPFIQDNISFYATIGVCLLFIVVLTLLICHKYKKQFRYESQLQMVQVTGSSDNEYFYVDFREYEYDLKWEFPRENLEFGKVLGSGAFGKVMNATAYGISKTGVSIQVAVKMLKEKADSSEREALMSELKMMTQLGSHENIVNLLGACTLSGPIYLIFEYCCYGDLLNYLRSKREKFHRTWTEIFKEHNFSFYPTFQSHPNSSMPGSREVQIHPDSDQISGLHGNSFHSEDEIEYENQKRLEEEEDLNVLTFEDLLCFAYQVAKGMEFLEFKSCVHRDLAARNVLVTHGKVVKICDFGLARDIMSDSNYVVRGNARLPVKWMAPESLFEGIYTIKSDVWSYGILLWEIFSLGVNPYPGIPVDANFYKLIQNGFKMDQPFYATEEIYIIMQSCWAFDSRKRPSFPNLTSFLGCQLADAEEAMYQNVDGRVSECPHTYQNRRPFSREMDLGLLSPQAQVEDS
Serine/threonine-protein kinase PLK1, sequence (P53350 whole entry): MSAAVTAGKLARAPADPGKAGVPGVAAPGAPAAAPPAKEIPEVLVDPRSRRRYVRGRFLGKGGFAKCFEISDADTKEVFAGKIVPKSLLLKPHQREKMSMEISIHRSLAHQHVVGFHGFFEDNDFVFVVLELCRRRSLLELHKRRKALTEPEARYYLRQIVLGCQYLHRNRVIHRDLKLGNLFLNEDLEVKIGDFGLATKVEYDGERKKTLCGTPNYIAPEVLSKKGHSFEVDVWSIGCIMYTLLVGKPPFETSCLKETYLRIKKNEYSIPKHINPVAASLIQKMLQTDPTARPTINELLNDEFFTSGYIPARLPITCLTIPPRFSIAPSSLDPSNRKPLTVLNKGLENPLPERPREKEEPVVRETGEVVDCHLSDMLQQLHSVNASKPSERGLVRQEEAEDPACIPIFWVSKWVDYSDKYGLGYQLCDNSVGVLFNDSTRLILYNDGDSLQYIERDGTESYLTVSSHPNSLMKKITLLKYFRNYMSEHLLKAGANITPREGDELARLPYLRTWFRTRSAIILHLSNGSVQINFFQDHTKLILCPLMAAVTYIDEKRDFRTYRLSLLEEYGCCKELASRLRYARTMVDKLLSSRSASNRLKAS
Serine/threonine-protein kinase 33, sequence (Q9BYT3 whole entry): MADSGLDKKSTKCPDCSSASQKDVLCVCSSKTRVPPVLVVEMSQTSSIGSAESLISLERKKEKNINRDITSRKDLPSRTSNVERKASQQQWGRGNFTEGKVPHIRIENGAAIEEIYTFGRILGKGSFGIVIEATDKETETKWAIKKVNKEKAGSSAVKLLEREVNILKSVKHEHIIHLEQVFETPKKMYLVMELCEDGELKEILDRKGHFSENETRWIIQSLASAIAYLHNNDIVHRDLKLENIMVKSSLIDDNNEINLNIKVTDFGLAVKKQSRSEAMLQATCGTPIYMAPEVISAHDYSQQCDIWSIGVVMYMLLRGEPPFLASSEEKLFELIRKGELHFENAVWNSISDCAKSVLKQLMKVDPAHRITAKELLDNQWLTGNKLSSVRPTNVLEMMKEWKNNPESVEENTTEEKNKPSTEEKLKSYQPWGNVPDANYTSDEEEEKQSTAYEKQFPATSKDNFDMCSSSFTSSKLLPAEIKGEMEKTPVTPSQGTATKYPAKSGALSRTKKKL
Protein-tyrosine kinase 2-beta, sequence (Q14289 whole entry, looked up): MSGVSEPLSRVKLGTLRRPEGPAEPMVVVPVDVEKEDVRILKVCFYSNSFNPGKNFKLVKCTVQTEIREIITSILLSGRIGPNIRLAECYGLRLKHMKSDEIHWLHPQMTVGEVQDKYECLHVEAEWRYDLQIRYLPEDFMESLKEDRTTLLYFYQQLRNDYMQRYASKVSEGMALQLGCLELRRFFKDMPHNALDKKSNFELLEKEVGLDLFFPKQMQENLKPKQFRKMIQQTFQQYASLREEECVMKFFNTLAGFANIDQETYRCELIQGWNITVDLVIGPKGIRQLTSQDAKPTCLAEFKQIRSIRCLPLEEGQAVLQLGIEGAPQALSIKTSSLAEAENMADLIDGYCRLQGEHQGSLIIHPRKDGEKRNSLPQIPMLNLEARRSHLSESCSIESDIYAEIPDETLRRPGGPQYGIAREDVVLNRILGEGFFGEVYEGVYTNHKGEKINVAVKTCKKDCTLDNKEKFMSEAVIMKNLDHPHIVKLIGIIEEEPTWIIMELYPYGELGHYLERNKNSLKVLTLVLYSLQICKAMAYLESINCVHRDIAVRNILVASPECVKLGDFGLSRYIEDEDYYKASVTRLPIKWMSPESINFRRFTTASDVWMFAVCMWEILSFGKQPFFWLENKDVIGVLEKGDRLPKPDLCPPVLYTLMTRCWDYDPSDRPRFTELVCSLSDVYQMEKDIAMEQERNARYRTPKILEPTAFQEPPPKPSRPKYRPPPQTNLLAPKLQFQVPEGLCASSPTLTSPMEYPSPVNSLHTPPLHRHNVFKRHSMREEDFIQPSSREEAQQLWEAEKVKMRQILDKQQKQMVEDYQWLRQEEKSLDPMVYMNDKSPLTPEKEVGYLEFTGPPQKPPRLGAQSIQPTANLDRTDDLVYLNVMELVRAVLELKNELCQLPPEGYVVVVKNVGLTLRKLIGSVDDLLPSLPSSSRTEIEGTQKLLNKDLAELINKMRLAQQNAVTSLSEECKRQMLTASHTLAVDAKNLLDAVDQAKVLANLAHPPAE
Serine/threonine-protein kinase PLK3, sequence (Q9H4B4 whole entry): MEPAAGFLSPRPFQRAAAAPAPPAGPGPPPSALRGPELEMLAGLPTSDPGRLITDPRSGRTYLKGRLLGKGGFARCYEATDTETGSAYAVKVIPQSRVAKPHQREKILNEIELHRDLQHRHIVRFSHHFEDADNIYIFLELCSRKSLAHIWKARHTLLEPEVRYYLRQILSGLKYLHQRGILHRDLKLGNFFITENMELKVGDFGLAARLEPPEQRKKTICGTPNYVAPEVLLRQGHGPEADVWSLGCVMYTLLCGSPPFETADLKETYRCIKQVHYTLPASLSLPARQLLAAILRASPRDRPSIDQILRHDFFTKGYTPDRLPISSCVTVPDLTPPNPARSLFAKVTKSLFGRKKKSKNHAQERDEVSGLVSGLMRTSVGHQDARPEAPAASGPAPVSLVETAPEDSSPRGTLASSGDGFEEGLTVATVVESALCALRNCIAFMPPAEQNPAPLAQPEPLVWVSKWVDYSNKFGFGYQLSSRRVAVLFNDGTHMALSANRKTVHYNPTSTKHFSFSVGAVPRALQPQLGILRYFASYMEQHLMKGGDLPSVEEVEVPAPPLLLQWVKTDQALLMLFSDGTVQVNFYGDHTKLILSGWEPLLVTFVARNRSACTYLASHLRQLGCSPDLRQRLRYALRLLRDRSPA

Regarding `C[C@H]1c2cccc(O)c2C(=O)C2=C(O)[C@]3(O)C(=O)C(C(N)=O)=C(O)[C@@H](N(C)C)[C@@H]3[C@@H](O)[C@@H]21` [DOXYCYCLINE ANHYDROUS], the result in [1] was inactive. Also, the result in assay [2] and in [4] was Active. In [3], the “fold change (FC)” value was 2. Moreover, in assay [5], the Activity was 80%.
`Cc1cc(Nc2cc(N3CCN(C)CC3)nc(Sc3ccc(NC(=O)C4CC4)cc3)n2)n[nH]1`: the result in assay [6] was Active.
For `CCOc1cc(N2CCC(O)CC2)ccc1Nc1ncc2c(n1)N(C1CCCC1)CCC(=O)N2C`, the equilibrium dissociation constant (Kd) – broadly, the constant that tells how readily two partners part at equilibrium – in assay [7] was found to be 0.061 µM; in [9], 5 µM; in assay [11], 1.6 µM; in assay [12], 0.14 µM; in assay [19], 3.1 µM. The Activity in [8] turned out to be 2%; in assay [10], 24%; in assay [13] it was 14%; in assay [15] it was 4%; in [16], 0%. The outcome in assay [14] was inactive. In addition, the outcome in assay [17] and in [18] was Active.
